{"source": "paper PMC9401513", "about": "(Clinical Cancer Research, 2021)", "tested_on": "patients with advanced solid tumors", "experiment": "Adverse events graded by NCI-CTCAE v4.03 in phase I patients", "format": "in vivo, human", "conditions": "for Number of AEs (TRAEs) / Pts discontinued due to AEs (TRAEs) / Pts with AEs (TRAEs) / Pts with G3/G4 AEs (TRAEs) / Pts with SAEs (TRAEs) / Pts with dose reduction and temporary discontinuation due to AEs (TRAEs) / Pts with dose reduction due to AEs (TRAEs) / Pts with temporary discontinuation due to AEs (TRAEs): all cycles", "procedure,_shortened": "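Test compound was given by IV infusion over about 60 min every 3 weeks in sequential dose-escalation cohorts to adults with advanced solid tumors (ECOG 0–1). Adverse events were graded by NCI-CTCAE v4.03 over all cycles and tabulated as treatment-related by dose level. G-CSF was permitted after cycle 1. Antiemetics and corticosteroids were given at the physician's discretion.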", "key": {"[1]": {"conditions": "0.2 mg/kg every 3 weeks, 2 evaluable pts"}, "[2]": {"conditions": "0.5 mg/kg every 3 weeks, 2 evaluable pts"}, "[3]": {"conditions": "1.25 mg/kg every 3 weeks, 2 evaluable pts"}, "[4]": {"conditions": "2.1 mg/kg every 3 weeks, 4 evaluable pts"}, "[5]": {"conditions": "2.8 mg/kg every 3 weeks, 96 evaluable pts"}, "[6]": {"conditions": "3.7 mg/kg every 3 weeks, 6 evaluable pts"}}}
{"molecule": "cofetuzumab pelidotin (conjugate, chains of the INN, looked up, auristatin-0101 payload, vc linker) VH: QVQLVQSGPEVKKPGASVKVSCKASGYTFTDYAVHWVRQAPGKRLEWIGVISTYNDYTYNNQDFKGRVTMTRDTSASTAYMELSRLRSEDTAVYYCARGNSYFYALDYWGQGTSVTVSS VL: EIVLTQSPATLSLSPGERATLSCRASESVDSYGKSFMHWYQQKPGQAPRLLIYRASNLESGIPARFSGSGSGTDFTLTISSLEPEDFAVYYCQQSNEDPWTFGGGTKLEIK", "values": [{"measurement": "Number of AEs (TRAEs)", "setting": "[1]", "value": "1 n (%)"}, {"measurement": "Pts discontinued due to AEs (TRAEs)", "setting": "[1]", "value": "0 n (%)"}, {"measurement": "Pts with AEs (TRAEs)", "setting": "[1]", "value": "1 (50.0) n (%)"}, {"measurement": "Pts with G3/G4 AEs (TRAEs)", "setting": "[1]", "value": "1 (50.0) n (%)"}, {"measurement": "Pts with SAEs (TRAEs)", "setting": "[1]", "value": "0 n (%)"}, {"measurement": "Pts with dose reduction and temporary discontinuation due to AEs (TRAEs)", "setting": "[1]", "value": "0 n (%)"}, {"measurement": "Pts with dose reduction due to AEs (TRAEs)", "setting": "[1]", "value": "0 n (%)"}, {"measurement": "Pts with temporary discontinuation due to AEs (TRAEs)", "setting": "[1]", "value": "0 n (%)"}, {"measurement": "Number of AEs (TRAEs)", "setting": "[2]", "value": "1 n (%)"}, {"measurement": "Pts discontinued due to AEs (TRAEs)", "setting": "[2]", "value": "0 n (%)"}, {"measurement": "Pts with AEs (TRAEs)", "setting": "[2]", "value": "1 (50.0) n (%)"}, {"measurement": "Pts with G3/G4 AEs (TRAEs)", "setting": "[2]", "value": "0 n (%)"}, {"measurement": "Pts with SAEs (TRAEs)", "setting": "[2]", "value": "0 n (%)"}, {"measurement": "Pts with dose reduction and temporary discontinuation due to AEs (TRAEs)", "setting": "[2]", "value": "0 n (%)"}, {"measurement": "Pts with dose reduction due to AEs (TRAEs)", "setting": "[2]", "value": "0 n (%)"}, {"measurement": "Pts with temporary discontinuation due to AEs (TRAEs)", "setting": "[2]", "value": "0 n (%)"}, {"measurement": "Number of AEs (TRAEs)", "setting": "[3]", "value": "6 n (%)"}, {"measurement": "Pts discontinued due to AEs (TRAEs)", "setting": "[3]", "value": "0 n (%)"}, {"measurement": "Pts with AEs (TRAEs)", "setting": "[3]", "value": "1 (50.0) n (%)"}, {"measurement": "Pts with G3/G4 AEs (TRAEs)", "setting": "[3]", "value": "0 n (%)"}, {"measurement": "Pts with SAEs (TRAEs)", "setting": "[3]", "value": "0 n (%)"}, {"measurement": "Pts with dose reduction and temporary discontinuation due to AEs (TRAEs)", "setting": "[3]", "value": "0 n (%)"}, {"measurement": "Pts with dose reduction due to AEs (TRAEs)", "setting": "[3]", "value": "0 n (%)"}, {"measurement": "Pts with temporary discontinuation due to AEs (TRAEs)", "setting": "[3]", "value": "0 n (%)"}, {"measurement": "Number of AEs (TRAEs)", "setting": "[4]", "value": "28 n (%)"}, {"measurement": "Pts discontinued due to AEs (TRAEs)", "setting": "[4]", "value": "1 (25.0) n (%)"}, {"measurement": "Pts with AEs (TRAEs)", "setting": "[4]", "value": "4 (100.0) n (%)"}, {"measurement": "Pts with G3/G4 AEs (TRAEs)", "setting": "[4]", "value": "0 n (%)"}, {"measurement": "Pts with SAEs (TRAEs)", "setting": "[4]", "value": "1 (25.0) n (%)"}, {"measurement": "Pts with dose reduction and temporary discontinuation due to AEs (TRAEs)", "setting": "[4]", "value": "0 n (%)"}, {"measurement": "Pts with dose reduction due to AEs (TRAEs)", "setting": "[4]", "value": "0 n (%)"}, {"measurement": "Pts with temporary discontinuation due to AEs (TRAEs)", "setting": "[4]", "value": "0 n (%)"}, {"measurement": "Number of AEs (TRAEs)", "setting": "[5]", "value": "475 n (%)"}, {"measurement": "Pts discontinued due to AEs (TRAEs)", "setting": "[5]", "value": "2 (2.1) n (%)"}, {"measurement": "Pts with AEs (TRAEs)", "setting": "[5]", "value": "84 (87.5) n (%)"}, {"measurement": "Pts with G3/G4 AEs (TRAEs)", "setting": "[5]", "value": "40 (41.7) n (%)"}, {"measurement": "Pts with SAEs (TRAEs)", "setting": "[5]", "value": "9 (9.4) n (%)"}, {"measurement": "Pts with dose reduction and temporary discontinuation due to AEs (TRAEs)", "setting": "[5]", "value": "3 (3.1) n (%)"}, {"measurement": "Pts with dose reduction due to AEs (TRAEs)", "setting": "[5]", "value": "7 (7.3) n (%)"}, {"measurement": "Pts with temporary discontinuation due to AEs (TRAEs)", "setting": "[5]", "value": "16 (16.7) n (%)"}, {"measurement": "Number of AEs (TRAEs)", "setting": "[6]", "value": "27 n (%)"}, {"measurement": "Pts discontinued due to AEs (TRAEs)", "setting": "[6]", "value": "0 n (%)"}, {"measurement": "Pts with AEs (TRAEs)", "setting": "[6]", "value": "5 (83.3) n (%)"}, {"measurement": "Pts with G3/G4 AEs (TRAEs)", "setting": "[6]", "value": "3 (50.0) n (%)"}, {"measurement": "Pts with SAEs (TRAEs)", "setting": "[6]", "value": "0 n (%)"}, {"measurement": "Pts with dose reduction and temporary discontinuation due to AEs (TRAEs)", "setting": "[6]", "value": "1 (16.7) n (%)"}, {"measurement": "Pts with dose reduction due to AEs (TRAEs)", "setting": "[6]", "value": "0 n (%)"}, {"measurement": "Pts with temporary discontinuation due to AEs (TRAEs)", "setting": "[6]", "value": "0 n (%)"}, {"measurement": "patients reporting headache after infusion on cycle 1, day 1 or 2", "setting": "all patients, every 3 weeks and every 2 weeks cohorts", "value": 29, "unit": "patients"}, {"measurement": "grade 1–2 peripheral sensory neuropathy", "setting": "every 2 weeks, N = 25", "value": 20, "unit": "%"}, {"measurement": "grade 3 peripheral sensory neuropathy", "setting": "every 2 weeks, N = 25", "value": 8, "unit": "%"}, {"measurement": "patients discontinued because of a TRAE", "setting": "every 2 weeks, N = 25", "value": 4, "unit": "%"}, {"measurement": "patients with dose reduction", "setting": "every 2 weeks, N = 25", "value": 16, "unit": "%"}, {"measurement": "patients with grade ≥ 3 all-cause AEs", "setting": "every 2 weeks, N = 25", "value": 72, "unit": "%"}, {"measurement": "temporary discontinuations due to TRAEs", "setting": "every 2 weeks, N = 25", "value": 44, "unit": "%"}, {"measurement": "treatment-related grade 3–4 neutropenia", "setting": "every 2 weeks, N = 25", "value": 24, "unit": "%"}, {"measurement": "patients died on study", "setting": "every 2 weeks, N = 25, disease progression", "value": 16, "unit": "%"}, {"measurement": "deaths because of a treatment-related AE", "setting": "every 3 weeks and every 2 weeks", "value": "None of the patients died because of a treatment-related AE"}, {"measurement": "treatment-emergent, all-cause AEs", "setting": "every 3 weeks or every 2 weeks", "value": "all patients"}, {"measurement": "treatment-related grade 5 AEs", "setting": "every 3 weeks regimen", "value": "^aNo treatment-related grade 5 AEs were observed with the every 3 weeks regimen."}, {"measurement": "febrile neutropenia", "setting": "every 3 weeks, N = 112", "value": 2.7, "unit": "%"}, {"measurement": "grade ≥ 3 treatment-related neutropenia", "setting": "every 3 weeks, N = 112", "value": 25, "unit": "%"}, {"measurement": "patients discontinued because of a TRAE", "setting": "every 3 weeks, N = 112", "value": 2.7, "unit": "%"}, {"measurement": "patients with dose reduction", "setting": "every 3 weeks, N = 112", "value": 6.3, "unit": "%"}, {"measurement": "patients with grade ≥ 3 all-cause AEs", "setting": "every 3 weeks, N = 112", "value": 79.4, "unit": "%"}, {"measurement": "temporary discontinuations due to TRAEs", "setting": "every 3 weeks, N = 112", "value": 14.3, "unit": "%"}, {"measurement": "treatment-related peripheral sensory neuropathy (all grade 1 or 2)", "setting": "every 3 weeks, N = 112", "value": 12.5, "unit": "%"}]}
